Bioassay records as filed in PubChem BioAssay.
Only some compounds are listed: those with a hit (about 3.9% of all), similar ones and a draw of the others.
TAAR1 antag = antagonists of human TAAR1; Q96RJ0; CHO RD-HGA16 TAAR1, Fluo-8 calcium fluorescence, antagonist; inhibition, % at 3 µM; hit rate 1.5% among 360,000; AID 624466;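 active means inhibition above a per-plate cutoff, the mean inhibition of test compounds on that plate plus 3 SD, cut at about 49% in these data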
Target sequence (Q96RJ0 whole entry, looked up): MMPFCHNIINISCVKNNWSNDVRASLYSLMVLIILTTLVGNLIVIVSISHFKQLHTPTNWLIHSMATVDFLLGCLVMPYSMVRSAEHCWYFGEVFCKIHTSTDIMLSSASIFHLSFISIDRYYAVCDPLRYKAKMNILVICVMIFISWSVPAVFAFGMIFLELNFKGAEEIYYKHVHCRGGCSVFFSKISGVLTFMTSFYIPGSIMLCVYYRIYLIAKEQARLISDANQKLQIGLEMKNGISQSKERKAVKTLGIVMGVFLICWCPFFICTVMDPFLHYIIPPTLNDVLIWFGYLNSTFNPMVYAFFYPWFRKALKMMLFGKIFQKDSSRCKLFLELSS
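Assay system: RD-HGA16 CHO cells with stable hTAAR1 and Gα16 / Reagent: EC80 β-phenethylamine stimulus / Doses: 3 µM, single point / Timing: dye loading 75 min at 37 °C, then 30 min room temperature / Measured by: Fluo-8 intracellular calcium dye fluorescence, real-time kinetic reads / Controls: vehicle wells and EC80 agonist wells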
TMEM16A inh = blocks the mouse calcium-activated chloride channel TMEM16A; Q8BHY3; AID 588511; normalized B-score (activity score, 25-100; higher = stronger inhibition) at 10 µM; HEK293 TMEM16A/YFP iodide influx fluorescence, ionomycin; hit rate 1.2% among 310,000;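 active means ratio plate-corrected score three or more library SD toward inhibition, starting fluorescence score within five deviations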;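 further: score derived from kinetic fluorescence span divided by baseline fluorescence per well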
TAAR1 agonist = agonists of human TAAR1; Q96RJ0; CHO RD-HGA16 TAAR1, Fluo-8 calcium fluorescence; vehicle wells 0%, saturating PEA agonist 100%; activation, % at 3 µM; hit rate 0.99% among 360,000;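 active means activation above the mean activation of all test compounds in the run plus 3 SD, cut at about 38% in these data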
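Test system: RD-HGA16 (CHO) cells co-expressing Gα16 and hTAAR1 | Doses: Single dose, 3 µM | Schedule: 17-24 h seeding, 75 min 37 °C dye, 30 min RT | Evaluation: % activation from peak over basal fluorescence ratio, DMSO-to-PEA scaled | Technique: Kinetic Fluo-8 calcium fluorescence | Benchmarks: Low control DMSO, high control PEA (EC100)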
CRFBP-R2 agonist = CRF-BP/CRF-R2 complex agonism | HEK293 CRF-R2/CRF-BP, calcium dye fluorescence (FLIPR); percent of saturating CRF peptide response | activation, % at 13.2 µM | hit rate 0.46% among 350,000 | AID 588473;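 active means activation of at least 50%, plus an integration ratio under a set limit after plate pattern correction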
ANO1 activ = activates or potentiates the mouse TMEM16A chloride channel. Q8BHY3. HEK293 TMEM16A/YFP-H148Q/I152L, iodide quench fluorescence; hits give low values. B-score at 10 µM. hit rate 0.3% among 340,000. AID 623877;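 active means fluorescence-ratio B-score plate-corrected deviation score at least 3 library SD below zero, with starting fluorescence score within 5 deviations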;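 further: channel opened by trigger with iodide after compound preincubation; score built on the fluorescence ratio of max minus min over baseline; more negative score means more quench and so TMEM16A activation or potentiation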
CRFR2-BP antag = antagonists of CRF-binding protein/CRF-R2 receptor complex; HEK293 CRF-R2/CRF-BP, CRF-induced calcium fluorescence; inhibition, % at 11.8 µM; hit rate 0.59% among 350,000;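 active means inhibition of the ligand-induced calcium signal above about 50% at the single tested concentration, limit read from the data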
Numbers stand for hits.

Screening Oc1cccc2c(NC(=S)Nc3ccc(SC(F)F)cc3)cccc12 returned TAAR1 antag inactive, TMEM16A inh 100, TAAR1 agonist inactive, CRFBP-R2 agonist inactive, ANO1 activ inactive and CRFR2-BP antag inactive.
`CC(C)(CC(=O)O)CC(=O)Nc1ccc(Cl)c(Cl)c1` gave TAAR1 antag inactive, TMEM16A inh inactive, TAAR1 agonist inactive, CRFBP-R2 agonist inactive, ANO1 activ inactive and CRFR2-BP antag inactive.
Screening O=C(COc1cccc(Cl)c1)NNC(=S)Nc1ccccc1 returned TAAR1 antag inactive, TMEM16A inh inactive, TAAR1 agonist inactive, CRFBP-R2 agonist inactive, ANO1 activ inactive and CRFR2-BP antag inactive.
For COc1cc(CNCC(O)c2ccccc2)ccc1OCc1ccc(Cl)nc1 (configuration not stated) the results were TAAR1 antag inactive, TMEM16A inh inactive, TAAR1 agonist 39, CRFBP-R2 agonist inactive, ANO1 activ inactive and CRFR2-BP antag inactive.
`Oc1ccccc1N=Cc1c(O)ccc2ccccc12` gave TAAR1 antag inactive, TAAR1 agonist inactive, CRFBP-R2 agonist 123, ANO1 activ inactive and CRFR2-BP antag inactive.
`S=C(Nc1ccc(N2CCOCC2)cc1)Nc1ccc2snnc2c1` gave TAAR1 antag inactive, TMEM16A inh inactive, TAAR1 agonist inactive, CRFBP-R2 agonist inactive, ANO1 activ inactive and CRFR2-BP antag inactive.
`CSCCC(NC(=O)COc1ccccc1)C(=O)N(C)Cc1c(F)cccc1Cl` (configuration not stated) gave TAAR1 antag 52.1, TAAR1 agonist inactive, CRFBP-R2 agonist inactive and CRFR2-BP antag inactive.
`Cc1cc2c(cc1C)CSC(c1ccccc1O)SC2` gave TAAR1 antag 66, TMEM16A inh inactive, TAAR1 agonist inactive, CRFBP-R2 agonist inactive, ANO1 activ inactive and CRFR2-BP antag inactive.
Screening O=C(Cn1ncc2ccccc21)N1CCN(c2cccc(C(F)(F)F)c2)CC1 returned TAAR1 antag inactive, TMEM16A inh inactive, TAAR1 agonist 44, CRFBP-R2 agonist inactive, ANO1 activ inactive and CRFR2-BP antag inactive.
Screening NS(=O)(=O)c1ccc(NC(=O)c2cc(Cl)sc2Cl)cc1 returned TAAR1 antag inactive, TMEM16A inh inactive, TAAR1 agonist inactive, CRFBP-R2 agonist inactive, ANO1 activ inactive and CRFR2-BP antag inactive.
Screening CCCN(CC(=O)Nc1cc(C)on1)CC(=O)Nc1ccccc1C returned TAAR1 antag inactive, TAAR1 agonist inactive, CRFBP-R2 agonist inactive, ANO1 activ inactive and CRFR2-BP antag inactive.
Screening S=C(NCc1ccccc1)Nc1ccc(Cl)cc1 returned TAAR1 antag inactive, TMEM16A inh inactive, TAAR1 agonist inactive, CRFBP-R2 agonist inactive, ANO1 activ inactive and CRFR2-BP antag 57.
For COc1ccc(C2=CC(c3ccco3)n3ncnc3N2)cc1 (configuration not stated) the results were CRFBP-R2 agonist 170, ANO1 activ inactive and CRFR2-BP antag inactive.
Cc1csc(NC(=O)Cc2nn(C)c(=O)c3ccccc23)n1 was read as TAAR1 antag inactive, TMEM16A inh 25, TAAR1 agonist inactive, CRFBP-R2 agonist inactive, ANO1 activ inactive and CRFR2-BP antag inactive.
`Clc1c(CSc2nc3ccccc3o2)nc2ccccn12` gave TAAR1 antag inactive, TMEM16A inh inactive, TAAR1 agonist inactive, CRFBP-R2 agonist inactive, ANO1 activ -21 and CRFR2-BP antag inactive.
CCc1nc2ccc(C(=O)NCCCN3CCCC3=O)cn2c1N(C)C(=O)COc1ccccc1 was read as TAAR1 antag inactive and TAAR1 agonist inactive.
Screening COc1ccc(OC)c(CN2CCN(S(=O)(=O)c3ccc(NC(C)=O)cc3)CC2)c1 returned TAAR1 antag inactive, TMEM16A inh inactive, TAAR1 agonist inactive, CRFBP-R2 agonist inactive, ANO1 activ inactive and CRFR2-BP antag 53.
Screening O=C(COc1ccc(Cl)cc1)NNC(=O)c1cccnc1 returned TAAR1 antag inactive, TMEM16A inh inactive, TAAR1 agonist inactive, CRFBP-R2 agonist inactive, ANO1 activ inactive and CRFR2-BP antag inactive.
`N#Cc1c2n(c3c(N)ncnc13)CCCCC2` gave TAAR1 antag inactive, TMEM16A inh inactive, TAAR1 agonist inactive, CRFBP-R2 agonist inactive, ANO1 activ inactive and CRFR2-BP antag inactive.
For COc1cc(/C=N/N2C(=O)CSC2=S)cc(Br)c1O the results were TAAR1 antag inactive, TAAR1 agonist 62.3, CRFBP-R2 agonist inactive, ANO1 activ inactive and CRFR2-BP antag inactive.
`CCOc1ccc(/C(O)=C2/C(=O)C(=O)N(CCN(CC)CC)C2c2ccco2)cc1` (configuration not stated) gave TAAR1 antag inactive, TMEM16A inh inactive, TAAR1 agonist inactive, CRFBP-R2 agonist inactive, ANO1 activ inactive and CRFR2-BP antag inactive.
`COc1ccc(-c2cccc(NS(=O)(=O)c3cccc([N+](=O)[O-])c3)c2)nn1` gave TAAR1 antag inactive, TMEM16A inh inactive, TAAR1 agonist inactive, CRFBP-R2 agonist inactive, ANO1 activ inactive and CRFR2-BP antag 58.
`O=C(NCc1ccccc1)c1nncc(-c2ccccc2)n1` gave TAAR1 antag inactive, TAAR1 agonist inactive, CRFBP-R2 agonist inactive, ANO1 activ inactive and CRFR2-BP antag inactive.
For CC(C)=CC1C(C(=O)Nc2ccc(S(=O)(=O)N3CCOCC3)cc2)C1(C)C (configuration not stated) the results were TAAR1 antag inactive, TMEM16A inh inactive, TAAR1 agonist inactive, CRFBP-R2 agonist inactive, ANO1 activ -4.9 and CRFR2-BP antag inactive.
For COc1ccc(CC(N)c2csc(Nc3cc(NCCCO)ncn3)n2)cc1 (configuration not stated) the results were TAAR1 antag inactive and TAAR1 agonist inactive.
